CHRM5 antagonist: antagonists of human muscarinic M5 receptor (CHRM5); P08912; CHO-hM5 cells, Fluo-8 calcium fluorescence, ACh EC80; inhibition, % at 3 µM; 0.59% of 360,000 active;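 active means inhibition above a per-plate cutoff, the mean of that plate's test compounds plus 3 SD, cut at about 27% in these data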;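 further: 0% = acetylcholine EC80 with DMSO and 100% = DMSO without agonist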
Target sequence (P08912 whole entry, looked up): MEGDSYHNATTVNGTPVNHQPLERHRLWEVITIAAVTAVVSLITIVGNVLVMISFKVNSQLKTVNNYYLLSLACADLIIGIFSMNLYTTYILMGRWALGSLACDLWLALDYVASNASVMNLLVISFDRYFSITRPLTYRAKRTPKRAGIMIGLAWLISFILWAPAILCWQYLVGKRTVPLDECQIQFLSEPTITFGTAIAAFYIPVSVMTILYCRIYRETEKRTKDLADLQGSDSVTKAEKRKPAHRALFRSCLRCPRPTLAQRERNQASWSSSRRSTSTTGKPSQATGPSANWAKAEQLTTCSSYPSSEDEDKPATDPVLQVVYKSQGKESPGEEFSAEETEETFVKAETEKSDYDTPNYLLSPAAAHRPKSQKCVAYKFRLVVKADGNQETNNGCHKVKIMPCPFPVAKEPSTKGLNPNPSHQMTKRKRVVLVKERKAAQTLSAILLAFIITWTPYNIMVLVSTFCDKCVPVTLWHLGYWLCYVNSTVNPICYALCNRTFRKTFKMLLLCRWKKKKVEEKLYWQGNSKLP
CHRM5 agonist: CHRM5 agonism in calcium assay; P08912; CHO-K1 hM5 cells, Fluo-8 calcium fluorescence; 0% DMSO wells, 100% maximal acetylcholine response; activation, % at 3 µM; 0.19% of 360,000 active;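 active means activation above the run's mean over test compounds plus 3 SD, cut at about 23% in these data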;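 further: signal is peak over basal fluorescence ratio across the kinetic read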
CHRM4 antagonist: blocks acetylcholine activation of human M4 receptor. CHO-hM4 cells, ACh EC80, Fluo-8 calcium fluorescence. inhibition, % at 3 µM. 0.73% of 360,000 active. AID 624125;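 active means inhibition above its plate's cutoff, the mean inhibition of sample wells plus 3 SD, cut at about 27% in these data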;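 further: 0% = acetylcholine EC80 with DMSO and 100% = DMSO without agonist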
M4 PAM: CHRM4 positive allosteric modulation. AID 624126. activation, % at 3 µM. CHO-K1 hM4/Gqi5, Fluo-8 calcium fluorescence, ACh EC20; 0% = ACh EC20, 100% = maximal ACh. P08173. 0.4% of 360,000 active;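 active means activation above its plate's cutoff, the mean activation of sample wells plus 3 SD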
CHRM5 PAM: positive allosteric modulators of human muscarinic M5 receptor; AID 624038; 0.3% of 360,000 active; CHO-K1 hM5, Fluo-8 calcium, ACh EC20 PAM; 0% = ACh EC20, 100% = ACh EC100; activation, % at 3 µM;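 active means activation above the run cutoff, the mean activation of all test compounds plus 3 SD, cut at about 18% in these data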
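System – CHO-K1 hM5 cells · Compound – 3 µM, single dose · Incubation – compound preincubation 140 s before EC20 acetylcholine addition · Technique – Fluo-8 calcium fluorescence · Measure – Max/basal fluorescence ratio as % of EC20–EC100 ACh window · Benchmarks – low control EC20 acetylcholine (0%), high control EC100 acetylcholine (100%) · Replication – singlicate, one well per test compound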
M4 ag: CHRM4 agonism in calcium assay; P08173; CHO-K1 hM4/Gqi5, Fluo-8 calcium fluorescence; vehicle 0%, full acetylcholine response 100%; activation, % at 3 µM; 0.14% of 360,000 active;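 active means activation above the run mean over all test wells plus 3 SD, cut at about 32% in these data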;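 further: peak over basal fluorescence ratio per well then scaled between controls; 0% = DMSO wells and 100% = acetylcholine at EC100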
The depositor's hits bear a star; ! = not confirmed by another sample. Only some compounds are listed: those with a hit (about 1.8% of all), similar ones and a draw of the others.

SMILES	CHRM5 antagonist	CHRM5 agonist	CHRM4 antagonist	M4 PAM	CHRM5 PAM	M4 ag
COc1ccc(-c2cc(C(=O)N3CCN(c4ccccc4O)CC3)c3ccccc3n2)cc1	18	2	29*	-11	-35	24
Cc1ccc(C(=O)C2C(=O)c3ccccc3C2=O)cc1	-2	1	-10	6	5	1
CC1=Nn2c(nnc2C2CCCCC2)SC1	-2	3	10	31*	10	0
CCc1ccc(NC(=O)Cn2cc([N+](=O)[O-])nc2C)cc1	-3	4	1	1	21*	2
O=S(=O)(c1ccc(SCc2c(F)cccc2Cl)nc1)N1CCCC1	-1	-3	-4	-9	-9	2
O=c1ccc2c([nH]1)CCCCCCCCCC2	19	-5	-4	2	-4	-1
O=C(CNC1CCCCC1)N1CCc2ccccc2C1	18	-1	30*	1	-3	1
CCOC(=O)/C(=C/c1ccc(Cl)cc1)NC(=O)c1ccco1	-2	-5	-12	24*	14	2
Cc1ccccc1NC(=O)c1ccc2c(O)c(S(=O)(=O)c3ccccc3)c(=O)[nH]c2c1	17	-5	4	0	-8	0
CC1=C(C)/C(=N\OS(=O)(=O)c2ccc(C)cc2)C=CC1=O	24	13	60*	-9	3	12
CC(=O)N1CC2([N+](=O)[O-])CN(C(C)=O)CC([N+](=O)[O-])(C1)C2(C)C	-9	2	-2	20*	10	0
Cc1ccc(C)c(-n2nnc3ccccc3c2=O)c1	2	0	1	3	0	0
CC(=O)c1ccc(NC(=O)CSc2ccc(-c3sc(C)nc3C)nn2)cc1	32*	3	3	-8	-17	24
COc1ncccc1C(=O)Nc1c(-c2ccccc2)[nH][nH]c1=O	11	1	39*	1	-6	3
O=C(NCc1ccco1)c1cccc2c1C(=O)c1ccc(N3CCCC3)cc1S2(=O)=O	11	20	-10	-11	-13	40*
CN(C)CCC(=O)C(Cc1ccccc1)c1ccccc1 (configuration not stated)	5	-18	35*	-15	-19	4
CNC(=O)c1cc(C(=O)c2ccc(C(F)(F)F)cc2)c[nH]1	5	2	43*	-16	-6	4
COc1ccc(CNC(=O)COC(=O)[C@H](Cc2c[nH]c3ccccc23)NC(=O)c2cccs2)cc1	11	0	31*	-23	-14	12
O=C1c2cccc(NCCCNCCO)c2C(=O)c2cccc(NCCCNCCO)c21	0	1	0	2	-1	1
O=C(NC1CCCCC1)c1ccc(CS(=O)(=O)c2ccc(Cl)cc2)o1	2	1	-21	7	1	1
CC(C)(C)c1ccc(C(=O)NCC2CCCN2S(=O)(=O)c2ccccc2)cc1 (configuration not stated)	2	0	-16	4	-8	5
O=C(NN=C1CCCCC1)Nc1ccccc1Cl	2	-4	-22	16	9	1
C(#Cc1ccccc1)C[N+]1(CC#Cc2cccc3ccccc23)CCCC1	29*	-10	5	-14	-20	1
CC(C(=O)NC1CCCC1)n1c(-c2ccccn2)nc2ccccc21 (configuration not stated)	12	-3	-12	9	-3	1
CC(=O)N1CCc2cc(S(=O)(=O)NC(C(=O)NC(C)c3ccccc3)C(C)C)ccc21 (configuration not stated)	0	-4	2	4	5	0
SMILES	CHRM5 antagonist	CHRM5 agonist	CHRM4 antagonist	M4 PAM	CHRM5 PAM	M4 ag
Nc1ncnc2c1ncn2[C@@H]1O[C@H](COP(=O)(O)OP(=O)(O)OP(=O)(O)O)[C@@H](O)[C@H]1O	-1	46*	-12	10	-6	96*
N#C/C(=C\c1ccc(N2CCCCC2)o1)C(=O)Nc1cccc(Br)c1	59*	60*	32*	-20	-22	47*
CCC(C)Sc1cc(-c2nc3ccc(C)cn3c2NCc2ccccc2)ccc1OC (configuration not stated)	29*!	-2	72*	-13	-39	15
COc1cccc(NC(=S)N2CCC(C(=O)c3ccc(F)cc3)CC2)c1	8	0	8	0	-2	1
CCN(CC)CC#CCC1(O)c2ccccc2-c2ccccc21	23	-6	17	-11	-25	1
CCC(NC(=S)NCc1ccc(F)cc1)c1ccc(C(C)C)cc1 (configuration not stated)	13	-2	82*	-16	-12	9
CCN(CC#CCC(O)(c1ccccc1)C1CCCC1)C(C)C (configuration not stated)	83*	-11	92*	-14	-15	2
CCOC(=O)C1(C)CCCN(C(=O)c2c(F)cccc2F)C1 (configuration not stated)	-7	0	-11	-1	3	1
Cc1ccc(C(=O)Nc2nnc(-c3ccco3)o2)cc1	14	2	2	17	22*	2
CC(C)CN(CCNC(=O)CC1Oc2ccccc2NC1=O)CC(C)C (configuration not stated)	-5	-4	-6	4	2	1
Cc1ccc(OCC(O)Cn2c(=N)n(Cc3ccccc3)c3ccccc32)cc1 (configuration not stated)	10	3	12	-24	-7	33*
CC1(c2ccc([N+](=O)[O-])cc2)NC(=O)N(CC(=O)c2ccc3c(c2)OCO3)C1=O (configuration not stated)	6	36*	-7	-6	-15	33*
COc1ccccc1NS(=O)(=O)c1cccc(NC(=O)Nc2ccc(Cl)cc2)c1	66*	7	46*	-16	-20	19
N#C/C(=C\c1coc2ccc(O)cc2c1=O)C(=O)Nc1nc2ccccc2s1	48*	105*	39*	-38	-28	67*
CSc1ccc(S(=O)(=O)Nc2ccc(OCC(=O)N3CCOCC3)cc2)cc1	-7	1	2	-1	6	1
CC(=NNC(=S)N1CCN(c2ccccn2)CC1)c1ccccn1	8	4	10	-6	-9	8
